# This is a sample that favours compounds with a hit; in the whole collection about 2.5% have one here.
# PAD4 inh: PAD4 (human) enzyme inhibition; Q9UM07; recombinant PAD4, RCA probe fluorescence polarization; inhibition, % at 6.36 µM; 330,000 tested, 0.41% active; AID 485272;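 active = percent inhibition above a cutoff equal to the mean of all tested compounds plus 3 SD, cut at about 15% in these data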
# TDP2 inh: TDP2 (human) inhibition, absorbance primary screen; inhibition, % at 12.8 µM; O95551; recombinant TDP2, T5PNP hydrolysis, p-nitrophenol absorbance 415 nm; 370,000 tested, 0.34% active; AID 720702;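 active = inhibition above the mean of all tested compounds plus 3 SD, set per campaign, cut at about 25% in these data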
#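 Test system: human TDP2 enzyme; Input: 120 nM TDP2 per well; Buffer or medium: Mg2+-containing Tris-HCl buffer, pH 7.5; Reagent: 5 mM T5PNP; Dosing: 12.8 µM single point, 1% DMSO; Incubation: reaction 2 h, 37 °C; Detection: p-Nitrophenol epi absorbance; Read-out: % inhibition relative to enzyme-containing and enzyme-free wells; Replicates: single well per compound.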
# GSTO1 counter: counter-screen for RBBP9 inhibitors: inhibitors of human GSTO1 | P78417 | recombinant GSTO1, activity-based probe fluorescence polarization | inhibition, % at 5.96 µM | 300,000 tested, 1.1% active | AID 1974;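 active = inhibition above the campaign mean inhibition plus 3 SD, cut at about 35% in these data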
# Target sequence (P78417 whole entry, looked up): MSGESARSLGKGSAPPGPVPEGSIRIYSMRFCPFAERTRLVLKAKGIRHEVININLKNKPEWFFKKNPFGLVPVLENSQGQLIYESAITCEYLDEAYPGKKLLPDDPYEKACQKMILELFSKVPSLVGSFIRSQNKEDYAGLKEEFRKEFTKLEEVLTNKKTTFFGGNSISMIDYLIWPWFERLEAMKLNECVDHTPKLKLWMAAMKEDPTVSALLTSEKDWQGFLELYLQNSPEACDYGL
# CTSL1 counter: cathepsin L1 inhibition, PFM18AAP counter-screen; recombinant F. hepatica cathepsin L1, Z-Leu-Arg-MCA fluorescence; inhibition, % at 5.96 µM; 300,000 tested, 0.49% active;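 active = inhibition above the mean of all tested compounds plus 3 SD, set per screening campaign, cut at about 17% in these data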
# PRMT1 inh: PRMT1 (human) inhibition, primary screen | recombinant PRMT1, activity-based probe fluorescence polarization | inhibition, % at 2.79 µM | 370,000 tested, 1.3% active;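 active = inhibition above about 21% made by adding two undisclosed values, limit read from the data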
# Target sequence (Q99873 whole entry, looked up): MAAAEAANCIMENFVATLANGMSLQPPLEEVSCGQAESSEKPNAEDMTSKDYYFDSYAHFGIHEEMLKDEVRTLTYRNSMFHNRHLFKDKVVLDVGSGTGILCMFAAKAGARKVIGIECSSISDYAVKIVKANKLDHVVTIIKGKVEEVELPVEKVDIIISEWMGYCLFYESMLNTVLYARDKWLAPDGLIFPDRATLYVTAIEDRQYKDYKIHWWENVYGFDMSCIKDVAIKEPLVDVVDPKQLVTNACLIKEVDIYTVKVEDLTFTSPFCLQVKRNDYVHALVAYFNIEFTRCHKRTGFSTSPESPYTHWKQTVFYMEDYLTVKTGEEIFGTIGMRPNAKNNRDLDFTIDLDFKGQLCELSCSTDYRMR
# Numbers stand for hits; - = inactive; . = no result shown.
SMILES,PAD4 inh,TDP2 inh,GSTO1 counter,CTSL1 counter,PRMT1 inh
COc1ccc(CNC(=O)CSc2nc3[nH]ncc3c(=O)n2-c2ccccc2Br)cc1,-,.,42,-,.
O=c1oc(-c2ccccc2)cc(Cl)c1Cl,-,26.8,-,-,-
C[C@@H]1COc2cc(Br)ccc2S(=O)(=O)N1Cc1cn(Cc2ccc(Cl)cc2)nn1,.,-,.,.,-
CCOC(=O)C1=C(c2ccccc2)N=C2SCC(=O)N2C1c1ccc(OCC)c(OCC)c1 (stereo unspecified),-,-,-,-,-
O=C(CC1S/C(=N/N=C/c2ccco2)NC1=O)Nc1cccc(Cl)c1Cl (stereo unspecified),-,-,-,-,21.6
COCCCNc1nc2c(-c3ccc(C)cc3)nnn2c2ccccc12,-,-,-,-,-
COc1ccccc1-c1ccc(Nc2ccc(C(=O)N3CCOCC3)cc2)nn1,-,-,-,18,-
CN(C)c1ccc(Cc2cc3c(O)ccc(O)c3cc(Cc3ccc(N(C)C)cc3)c2=O)cc1,.,-,.,.,79
N=C1/C(=C/c2ccc(-c3cccc(C(=O)O)c3)o2)C(=O)N=C2SC(CC(=O)N3CCOCC3)=NN12,-,-,-,-,-
COC(=O)c1cc(NC(=O)c2ccccc2)c(=O)oc1C,-,-,-,-,-
COC(=O)CC1OCC=C2CN3CCC45C6=CC(=O)C(=O)C([N+](=O)[O-])=C6NC4C1C2CC35 (stereo unspecified),.,68,.,.,30
COC(=O)[C@]12C[C@H](CC(=O)NCC3CCCCC3)C(=O)N(Cc3ccc(Cl)cc3Cl)C1=C[C@H](C(C)(C)C)O[C@@H]2C,.,-,.,.,-
Cc1cc(Br)cn2c(Cc3cccc(F)c3)c(-c3ccc(C#N)cc3)nc12,.,-,.,.,-
O=C1c2nc3cc(-c4ccco4)[nH]n3c(=O)c2CN1C1CCCCC1,-,-,-,-,23
CN1c2ccccc2C(O)=C(C(=S)Nc2ccccc2)S1(=O)=O,-,-,-,-,21.8
COc1cc(CNc2ccc(N3CCCC3)cc2)ccc1OCc1ccccc1,-,-,53,-,-
Cc1cc(C(=O)NCc2cccs2)c(C)o1,-,-,-,-,21
COc1ccc(CN2[C@@H](CC(C)=O)c3cc(C(F)(F)F)ccc3S2(=O)=O)cc1,-,-,-,16.9,-
Cc1ccc2nc(Cl)c3nnnn3c2c1,21.7,.,-,-,.
O=C(COC(=O)C1CCN(c2ccc(C(F)(F)F)cn2)CC1)c1ccc(F)cc1,-,-,-,17.9,-
COc1ccc([C@H]2OC(=O)C[C@H]2C(=O)N2CCCC2)cc1OC,.,-,.,.,-
c1ccc(C2OC3c4cccc5cccc(c45)C3N2c2ccccc2)cc1 (stereo unspecified),-,-,-,-,24.5
CN(Cc1ccc(F)cc1)C(=O)CN1C(=O)C2(OCCCO2)c2ccccc21,.,-,.,.,-
CC(NC(=O)c1cc2ccc(C(F)(F)F)cc2nc1N)c1cccc2ccccc12 (stereo unspecified),.,-,.,.,-
C/C(=C\c1cccc(Cl)c1Cl)C(=O)c1c(C)cc(C)[nH]c1=O,-,-,-,-,-
SMILES,PAD4 inh,TDP2 inh,GSTO1 counter,CTSL1 counter,PRMT1 inh
Cc1cc(Nc2ccc(O)cc2)ccc1N,34.8,.,.,.,.
COc1ccc(NC(=O)COc2nsnc2N2CCOCC2)cc1,-,-,-,-,-
COC(=O)[C@H](C(C)C)N1Cc2nnn(Cc3ccc(C)cc3)c2-c2ccccc2S1(=O)=O,.,-,.,.,-
Cc1ccc(NC(=O)CCl)cc1S(=O)(=O)N1CCCCCC1,-,-,76,58,-
CCOC(=O)c1c(C)oc2c1c(C=NCc1ccccn1)c(O)c1ccccc12,.,30.3,.,.,21.4
CCCCOCCCNC(=O)C[C@@H]1C(=O)N(Cc2ccc(OC)cc2)/C2=C/CCCCC[C@@]21C(=O)OCC,.,-,.,.,-
COC(=O)CSc1nnc(-c2n[nH]c3c2CCC3)n1N,.,-,.,.,-
CC(=O)c1cnc(-c2ccccn2)s1,-,-,-,-,22
NS(=O)(=O)c1cc(C(=O)OC2CCOC2=O)ccc1Cl (stereo unspecified),-,-,-,-,-
COc1ccc(N2C(=O)C(Cl)=C(Nc3ccccc3O)C2=O)cc1,-,-,-,50,-
COC(=O)[C@H]1C[C@@]2(N3CCCCC3)c3ccccc3N(S(=O)(=O)c3ccccc3)[C@H]2N1,.,-,.,.,-
O=S(=O)([N-]c1nc2ccccc2nc1-[n+]1ccc(-c2ccncc2)cc1)c1ccccc1,-,-,-,-,22
COc1cccc(CN(C)C(=O)c2csc3c2CCCC3)c1OC,-,-,-,18,-
C=C1C(=O)[C@]23C[C@H]1CCC2[C@@]1(C)C(C[C@@H]3O)[C@](C)(C(=O)OC)CC[C@@H]1OC(C)=O (stereo partly specified),.,-,.,.,24.2
CN1CCN(C2=C(Cl)C(=O)N(c3ccc(Cl)cc3)C2=O)CC1,-,.,-,20,.
Cc1ccc(S(=O)(=O)N2CC3(COC(C)(C)OC3)C[C@H]2CON2C(C)(C)CCCC2(C)C)cc1,.,-,.,.,-
O=C(COC(=O)CSc1ccc([N+](=O)[O-])cc1)NCc1cccs1,-,-,-,18,-
O=C(NN=Cc1cccc(OCc2ccccc2)c1)c1cc(-c2ccc(Cl)cc2)n[nH]1,.,-,.,.,-
CCc1ccc(N2C(=O)C(Cl)=C(N3CCCCCC3)C2=O)cc1,.,-,.,.,-
O=[N+]([O-])c1cc(/C=N/n2c(-c3cccnc3)n[nH]c2=S)ccc1Cl,-,-,51,-,-
CCC(Oc1ccccc1)C(=O)NCCOC (stereo unspecified),-,-,-,-,21.9
CC(C)CCNC(=O)NC(=O)COC(=O)CNC(=O)C1CCCCC1,-,-,-,26,-
COCc1cc(N2CCNC[C@@H]2C)ccc1N1CCN(Cc2ccccc2)[C@H](C)C1,.,-,.,.,-
CCOC(=O)C1=C(C)N=c2s/c(=C\c3ccc(OCC(=O)O)cc3)c(=O)n2C1c1ccccc1OC (stereo unspecified),-,-,-,-,-
O=C1C2=C(c3ccccc31)[N+](=O)C1CCCCC1N2[O-] (stereo unspecified),-,25,-,-,-
COc1ccccc1CCNC(=O)c1cnn2c(C(F)F)cc(C)nc12,-,-,-,-,-
COc1cc(F)cc(-c2ccc3c(c2)c(-c2cccs2)c(-c2cc(OC)cc(OC)c2)n3C)c1,-,-,.,.,-
